One data set has as its system nAChRs. The following applies: cited from earlier work.
The next data set deals with SERT (Rattus norvegicus, UniProt P31652). Put plainly: Synaptosomal [3H]5-HT uptake, rat striatal synaptosomes. In kind it is biochemical.
The target in another data set is α4β2 nAChRs (Rattus norvegicus, UniProt P09483+P12390). As to the kind of experiment: [3H]NIC binding to rat brain membranes. The settings on record: 0.1 nM - 0.1 mM.
The next data set addresses α7 nAChRs (Rattus norvegicus, UniProt Q05941). Put plainly: [3H]MLA binding to rat brain membranes. The following applies: 0.1 nM - 0.1 mM. The procedure, abridged:
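Membranes from rat whole brain minus cortex and cerebellum, washed by repeated 31,000 g spins, with a 10 min 37°C incubation. Binding used 100–140 μg protein, test compound at 7–9 concentrations (0.1 nM–0.1 mM), and [3H]MLA added at 3 nM, in HEPES saline buffer pH 7.5, for 60 min at room temperature. Nonspecific binding was defined with 10 μM nicotine. Read-out by PEI-GF/B filtration and scintillation; n=3.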

Another data set deals with VMAT2 (Rattus norvegicus, UniProt Q01827). As to the kind of experiment: Vesicular [3H]DA uptake, rat striatal synaptic vesicles. The class given is biochemical.
VMAT2, sequence (Q01827 whole entry): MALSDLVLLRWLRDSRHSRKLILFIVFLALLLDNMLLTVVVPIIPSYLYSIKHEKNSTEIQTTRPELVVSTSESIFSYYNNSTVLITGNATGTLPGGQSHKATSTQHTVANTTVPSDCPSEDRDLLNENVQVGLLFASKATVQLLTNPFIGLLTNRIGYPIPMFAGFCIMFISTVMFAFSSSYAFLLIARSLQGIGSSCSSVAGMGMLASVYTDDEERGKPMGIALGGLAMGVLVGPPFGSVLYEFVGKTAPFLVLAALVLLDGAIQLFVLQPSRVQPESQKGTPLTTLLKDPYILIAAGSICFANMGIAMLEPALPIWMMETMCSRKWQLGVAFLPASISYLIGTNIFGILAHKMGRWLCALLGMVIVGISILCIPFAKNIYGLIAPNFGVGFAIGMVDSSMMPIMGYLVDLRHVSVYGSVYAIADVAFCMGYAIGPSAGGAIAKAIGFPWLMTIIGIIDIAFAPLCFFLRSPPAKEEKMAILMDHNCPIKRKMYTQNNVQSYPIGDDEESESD
Data set [1] relates to METH-sensitized locomotor activity. Put plainly: METH-induced hyperactivity in METH-sensitized rats, GZ-11610 oral. The class given is in vivo, rat. The settings on record: 5.6-300 mg/kg.
Data set [2] has the same test system. Put plainly: METH-induced hyperactivity in METH-sensitized rats, GZ-11610 s.c. The settings on record: 1-30 mg/kg, 15 min before METH 1 mg/kg s.c., vs vehicle. In kind it is in vivo, rat.
For a further data set, the target named is hERG channels (Homo sapiens, UniProt Q12809). Put plainly: [3H]Dofetilide binding to hERG channels on HEK-293 cell membranes. A general note: The hERG channel carries a current that helps repolarise heart muscle cells.
hERG channels, sequence (Q12809 whole entry): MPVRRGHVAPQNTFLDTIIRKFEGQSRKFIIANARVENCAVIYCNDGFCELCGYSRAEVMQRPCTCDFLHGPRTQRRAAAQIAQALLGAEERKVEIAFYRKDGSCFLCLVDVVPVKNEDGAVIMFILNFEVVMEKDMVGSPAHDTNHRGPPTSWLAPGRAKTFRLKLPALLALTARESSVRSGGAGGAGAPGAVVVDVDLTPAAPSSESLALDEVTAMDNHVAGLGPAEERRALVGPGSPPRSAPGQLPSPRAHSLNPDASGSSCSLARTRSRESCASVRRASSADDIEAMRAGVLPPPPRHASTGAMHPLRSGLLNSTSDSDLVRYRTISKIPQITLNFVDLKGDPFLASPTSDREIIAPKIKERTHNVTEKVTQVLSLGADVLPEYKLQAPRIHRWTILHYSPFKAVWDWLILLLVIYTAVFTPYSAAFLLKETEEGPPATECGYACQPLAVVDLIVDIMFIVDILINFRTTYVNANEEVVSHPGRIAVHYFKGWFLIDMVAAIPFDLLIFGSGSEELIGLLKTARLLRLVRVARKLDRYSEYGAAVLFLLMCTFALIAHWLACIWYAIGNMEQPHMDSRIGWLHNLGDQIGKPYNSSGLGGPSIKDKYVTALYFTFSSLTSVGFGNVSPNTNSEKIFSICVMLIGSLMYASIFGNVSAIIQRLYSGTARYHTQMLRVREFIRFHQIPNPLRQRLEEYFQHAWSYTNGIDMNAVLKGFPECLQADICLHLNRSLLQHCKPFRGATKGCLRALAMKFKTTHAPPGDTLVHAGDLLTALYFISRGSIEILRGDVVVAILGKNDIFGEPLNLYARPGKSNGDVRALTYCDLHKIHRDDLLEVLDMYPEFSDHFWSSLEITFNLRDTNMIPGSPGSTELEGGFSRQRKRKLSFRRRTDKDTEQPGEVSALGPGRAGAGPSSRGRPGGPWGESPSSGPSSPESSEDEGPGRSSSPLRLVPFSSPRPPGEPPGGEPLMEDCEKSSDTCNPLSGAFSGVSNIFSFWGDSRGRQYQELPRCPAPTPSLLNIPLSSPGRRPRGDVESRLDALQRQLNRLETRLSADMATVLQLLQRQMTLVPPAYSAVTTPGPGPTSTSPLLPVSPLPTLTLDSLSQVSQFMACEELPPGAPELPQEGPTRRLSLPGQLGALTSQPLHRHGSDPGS
For another data set, the target named is DAT (Rattus norvegicus, UniProt P23977). Put plainly: Synaptosomal [3H]DA uptake, rat striatal synaptosomes. In kind it is biochemical.
DAT, sequence (P23977 whole entry): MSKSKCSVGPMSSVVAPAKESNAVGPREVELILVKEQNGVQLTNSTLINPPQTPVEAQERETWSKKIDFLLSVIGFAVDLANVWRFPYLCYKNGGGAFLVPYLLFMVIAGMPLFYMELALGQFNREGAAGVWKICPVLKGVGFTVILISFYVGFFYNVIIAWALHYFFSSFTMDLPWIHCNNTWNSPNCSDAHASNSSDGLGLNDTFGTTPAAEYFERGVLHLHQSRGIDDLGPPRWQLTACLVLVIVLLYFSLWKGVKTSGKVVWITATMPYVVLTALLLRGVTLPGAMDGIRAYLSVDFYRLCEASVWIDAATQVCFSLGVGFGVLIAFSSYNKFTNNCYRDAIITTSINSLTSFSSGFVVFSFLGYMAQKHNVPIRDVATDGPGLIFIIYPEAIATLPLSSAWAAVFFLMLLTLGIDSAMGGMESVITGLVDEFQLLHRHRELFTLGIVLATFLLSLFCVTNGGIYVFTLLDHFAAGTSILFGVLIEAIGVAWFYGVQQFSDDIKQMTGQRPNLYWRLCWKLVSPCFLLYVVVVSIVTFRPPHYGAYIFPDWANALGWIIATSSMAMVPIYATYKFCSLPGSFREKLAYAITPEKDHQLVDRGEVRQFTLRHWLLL
A further data set concerns locomotor activity. Put plainly: Locomotor sensitization to repeated METH administration. The class given is in vivo, rat. Put shortly: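 Rats randomly assigned to METH or saline groups. Day 0: 60 min chamber habituation without injection. Distance traveled on Days 1 and 10 compared with saline controls and with Day 1.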
The conditions of data set [3]: cited from earlier work.
For data set [4], the system named is cells co-expressing VMAT2 and DAT. The settings on record: dissociated cells co-expressing VMAT2 and DAT; cited from earlier work.

We go through five molecules from paper PMC7047575 (The AAPS journal, 2018).

The Ki is a measure of affinity in units of concentration, obtained from inhibition or displacement. As usually defined, the LogP is a log measure of how a compound divides between an organic and an aqueous phase.

Counter-ions that a name gives are not always drawn. A value given as a limit tells only on which side of the number the result lay.

SERT, sequence (P31652 whole entry): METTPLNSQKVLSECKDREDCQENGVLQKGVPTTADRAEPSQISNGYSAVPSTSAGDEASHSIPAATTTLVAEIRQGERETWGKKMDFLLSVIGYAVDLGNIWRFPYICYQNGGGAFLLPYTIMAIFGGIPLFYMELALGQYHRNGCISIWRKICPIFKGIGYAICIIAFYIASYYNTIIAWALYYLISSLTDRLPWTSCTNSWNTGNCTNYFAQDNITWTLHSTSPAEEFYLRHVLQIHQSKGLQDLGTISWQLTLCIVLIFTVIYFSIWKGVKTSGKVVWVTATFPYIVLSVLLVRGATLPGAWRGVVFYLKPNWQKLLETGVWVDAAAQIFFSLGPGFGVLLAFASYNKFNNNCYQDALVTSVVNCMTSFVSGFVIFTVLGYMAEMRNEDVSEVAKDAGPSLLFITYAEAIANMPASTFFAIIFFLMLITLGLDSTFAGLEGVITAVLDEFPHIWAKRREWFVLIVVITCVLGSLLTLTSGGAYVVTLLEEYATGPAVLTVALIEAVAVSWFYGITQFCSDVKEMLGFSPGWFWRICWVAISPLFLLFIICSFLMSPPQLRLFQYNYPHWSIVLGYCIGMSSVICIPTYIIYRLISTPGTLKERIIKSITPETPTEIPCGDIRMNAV
α4β2 nAChRs, sequence (P09483 31-630): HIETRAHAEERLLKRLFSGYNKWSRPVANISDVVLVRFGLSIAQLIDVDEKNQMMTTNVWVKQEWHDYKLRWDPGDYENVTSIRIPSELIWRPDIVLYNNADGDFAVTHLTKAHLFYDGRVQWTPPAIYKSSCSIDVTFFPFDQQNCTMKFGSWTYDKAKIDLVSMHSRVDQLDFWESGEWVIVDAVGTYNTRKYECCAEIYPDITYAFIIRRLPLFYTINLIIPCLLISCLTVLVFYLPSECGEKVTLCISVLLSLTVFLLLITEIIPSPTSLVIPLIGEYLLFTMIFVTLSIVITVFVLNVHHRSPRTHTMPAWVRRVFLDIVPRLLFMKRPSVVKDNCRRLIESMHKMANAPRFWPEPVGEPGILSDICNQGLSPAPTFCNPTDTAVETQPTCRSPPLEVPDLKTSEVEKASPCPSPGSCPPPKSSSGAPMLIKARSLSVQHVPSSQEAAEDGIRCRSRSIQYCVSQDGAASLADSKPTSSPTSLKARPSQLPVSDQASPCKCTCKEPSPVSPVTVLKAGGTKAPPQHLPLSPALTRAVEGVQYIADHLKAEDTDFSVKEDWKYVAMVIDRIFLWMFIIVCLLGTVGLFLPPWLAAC
α4β2 nAChRs, sequence (P12390 25-500): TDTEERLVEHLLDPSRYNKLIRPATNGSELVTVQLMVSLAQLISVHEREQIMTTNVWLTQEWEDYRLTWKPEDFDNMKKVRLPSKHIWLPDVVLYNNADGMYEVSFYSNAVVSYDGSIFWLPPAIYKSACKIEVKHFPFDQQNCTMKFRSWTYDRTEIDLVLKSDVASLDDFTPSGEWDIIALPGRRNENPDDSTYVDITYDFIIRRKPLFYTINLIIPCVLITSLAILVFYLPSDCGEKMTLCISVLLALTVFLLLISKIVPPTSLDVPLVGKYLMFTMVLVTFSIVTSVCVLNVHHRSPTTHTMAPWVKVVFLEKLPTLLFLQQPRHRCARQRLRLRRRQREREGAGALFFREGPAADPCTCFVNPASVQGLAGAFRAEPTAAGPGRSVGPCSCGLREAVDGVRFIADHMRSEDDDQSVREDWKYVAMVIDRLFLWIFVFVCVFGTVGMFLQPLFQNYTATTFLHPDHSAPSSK
α7 nAChRs, sequence (Q05941 23-502): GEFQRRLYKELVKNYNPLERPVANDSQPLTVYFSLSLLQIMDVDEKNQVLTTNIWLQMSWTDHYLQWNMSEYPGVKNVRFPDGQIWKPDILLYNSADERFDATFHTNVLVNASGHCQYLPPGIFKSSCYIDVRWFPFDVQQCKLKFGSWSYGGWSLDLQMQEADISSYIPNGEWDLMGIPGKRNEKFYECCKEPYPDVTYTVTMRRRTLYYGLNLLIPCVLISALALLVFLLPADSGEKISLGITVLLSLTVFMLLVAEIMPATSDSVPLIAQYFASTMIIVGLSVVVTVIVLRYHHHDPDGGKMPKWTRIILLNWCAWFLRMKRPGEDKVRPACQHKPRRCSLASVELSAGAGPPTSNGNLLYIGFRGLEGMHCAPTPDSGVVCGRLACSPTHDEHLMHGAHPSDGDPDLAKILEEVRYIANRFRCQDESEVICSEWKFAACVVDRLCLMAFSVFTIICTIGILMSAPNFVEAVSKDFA

As to `COc1ccc(CCC2CCCC(CCc3ccc(OC)cc3)N2C[C@@H](O)CO)cc1.Cl` (stereo in doubt) [GZ-793A, R-N-(1,2-dihydroxypropyl)-2,6-cis-di-(4-methoxyphenethyl)piperidine hydrochloride], the “selectivity for VMAT2 over nAChRs” value in the data set with nAChRs is over 1000 fold.
With `COc1ccc(CCCN[C@H](C)Cc2ccccc2)cc1` [GZ-11610, R-3-(4-methoxyphenyl)-N-(1-phenylpropan-2-yl)propan-1-amine], the “Imax of [3H]5-HT uptake at SERT” value at SERT is on record as over 95%. Moreover, the Ki on SERT was 5.55 µM; at VMAT2 (read-out: Ki, inhibition of [3H]DA uptake at VMAT2, rat striatal synaptic vesicles), 0.0087 µM; on hERG channels, 9.5 µM; on DAT, 2.51 µM. Further, the “Imax, inhibition of [3H]NIC binding” value at α4β2 nAChRs is given as under 20%. In addition, the “Imax, inhibition of [3H]MLA binding” value at α7 nAChRs is recorded as under 20%. The “maximal inhibition (Imax) of [3H]DA uptake at VMAT2” value on VMAT2 (0.1 nM - 0.1 mM) is over 95%. Besides, the “effect on distance traveled after METH in the METH-sensitized group” value in data set [1] (15 min before METH 1 mg/kg s.c., vs vehicle) was “reduced the distance traveled”; in data set [2] it was “dose-dependently reduced the distance traveled”. Also, in [1] (one-way ANOVA), the “effect on locomotor activity in the saline group” value is reported as “no significant GZ-11610 effects on locomotor activity”. Moreover, the “Imax of [3H]dofetilide binding to hERG channels” value on hERG channels (HEK-293 cell membranes, 0.1 nM - 0.1 mM) was over 80%. Moreover, on DAT (0.1 nM - 0.1 mM), the “Imax of [3H]DA uptake at DAT” value was over 95%.
On to `CN[C@@H](C)Cc1ccccc1` [METH, (+)-Methamphetamine hydrochloride], for which the “distance traveled compared to saline, Day 10” value in the data set with locomotor activity (METH 1 mg/kg s.c. once daily for 10 days) is “increased distance traveled (p < 0.05)”. The “distance traveled compared to saline, Day 1” value in the data set on locomotor activity (acute METH 1 mg/kg s.c.) is listed as “increased (p < 0.05) distance traveled”. The LogP in [3] is given as 2.10.
Consider `COc1cc2c(cc1OC)[C@H]1C[C@@H](O)[C@H](CC(C)C)CN1CC2` [dihydrotetrabenazene], for which the “reduction of METH-evoked DA efflux” value in data set [4] was 60%.
Turning to `CN1[C@@H](CC(=O)c2ccccc2)CCC[C@H]1C[C@H](O)c1ccccc1` [lobeline], the “reduction of METH-evoked DA efflux” value in [4] is 60%.
